The record followed here is ChEMBL document CHEMBL1129535, “Antitumor agents. 164. Podophenazine, 2'',3''-dichloropodophenazine, benzopodophenazine, and their 4 beta-p-nitroaniline derivatives as novel DNA topoisomerase II inhibitors” (J Med Chem, 1996).

In assay [1] the test system is KB. The assay can be described thus: Growth inhibitory activity (antiproliferative) against KB cell lines. It counts as functional, cell-based. Particulars: Homo sapiens. The procedure, abridged:
(§1)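 Cells (50 000 or 5000 per well) were seeded and left overnight. Compound was diluted from DMSO stocks into medium at 2× final and added in duplicate. After 2 days the cells were trypsinized and suspended in PBS with 0.5% trypan blue. Viable cells, those not staining blue, were counted by hemacytometer. IC50 was read graphically. KB/7d is an etoposide-selected multidrug-resistant subclone with reduced topoisomerase II.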

The test system of assay [2] is KB. In words: Growth inhibitory activity (antiproliferative) against KB/7d cell lines. The class given is functional, cell-based. To be noted: Homo sapiens. The procedure, abridged:
as §1

Assay [3] has as its system Nucleic Acid. The assay can be described thus: Stimulation of in vitro Topoisomerase II-Linked DNA Complex Formation and Interference with Etoposide-Induced Cleavage at concentration 100 uM. The class given is functional. The procedure, abridged:
(§2)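 Buffer: 30 mM Tris-HCl pH 7.6, 60 mM KCl, 8 mM MgCl2, 3 mM ATP, 15 mM β-mercaptoethanol and 30 μg/mL BSA, with 4 U topoisomerase II. Reactions ran 30 min at 37 °C. Protein-linked DNA was K+/SDS-precipitated and counted (cpm), mean ± SD of 2–4 determinations.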

A short description of assay [4]: The differential toxicity ratio was defined as IC50(KB/7d)/IC50(KB). The class given is functional. The procedure, abridged: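 The ratio IC50(KB/7d)/IC50(KB) uses IC50s from 2-day treatments scored by trypan-blue-excluding hemacytometer counts. KB/7d is an etoposide-selected subclone with reduced topoisomerase II.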
Assay [5] concerns Nucleic Acid. The assay can be described thus: Stimulation of in vitro Topoisomerase II-Linked DNA Complex Formation and Interference with Etoposide-Induced Cleavage at concentration 1 uM. The class given is functional. The gist of the method:
as §2

The test system of assay [6] is Nucleic Acid. In words: Stimulation of in vitro Topoisomerase II-Linked DNA Complex Formation and Interference with Etoposide-Induced Cleavage at concentration 50 uM. It counts as functional. The procedure, abridged:
as §2

Usually IC50 stands for the midpoint of a concentration-inhibition curve. Read a low IC50 as greater potency.

On to `COc1cc([C@@H]2c3cc4nc5cc(Cl)c(Cl)cc5nc4cc3[C@H](O)[C@H]3COC(=O)[C@H]23)cc(OC)c1OC`, for which the results for the IC50 with KB [1] and in the assay on KB [2] were 13.3 µM and 9.2 µM, respectively.
In the case of `COc1cc([C@@H]2c3cc4c(cc3[C@@H](O[C@@H]3O[C@@H]5CO[C@@H](C)O[C@H]5[C@H](O)[C@H]3O)[C@H]3COC(=O)[C@H]23)OCO4)cc(OC)c1O` [ETOPOSIDE], the results for the 50% inhibitory concentration (IC50) in the assay with KB [1] and with KB [2] were 0.164 µM and 23.8 µM, respectively. Besides, the cpm is 1840 in the assay with Nucleic Acid [3], 216 in the assay with Nucleic Acid [5] and 2460 with Nucleic Acid [6]. In assay [4], the Ratio came out at 145.
As to `COc1cc([C@@H]2c3cc(O)c(O)cc3[C@@H](Nc3ccc([N+](=O)[O-])cc3)[C@H]3COC(=O)[C@H]23)cc(OC)c1O`, the half-maximal inhibitory concentration (IC50) in the assay with KB [1] amounted to 0.42 µM; with KB [2], 16.6 µM. For the same compound, the Ratio in assay [4] turned out to be 39. Moreover, the cpm with Nucleic Acid [6] amounted to 661.
As for `COc1cc([C@@H]2c3cc4nc5cc6ccccc6cc5nc4cc3[C@@H](Nc3ccc([N+](=O)[O-])cc3)[C@H]3COC(=O)[C@H]23)cc(OC)c1O`, it took 6.63 µM to reach half-maximal inhibition with KB [1] (IC50).
For `COc1cc([C@@H]2c3cc4nc5cc(Cl)c(Cl)cc5nc4cc3[C@@H](Nc3ccc([N+](=O)[O-])cc3)[C@H]3COC(=O)[C@H]23)cc(OC)c1O`, the IC50 with KB [1] was 0.48 µM; with KB [2], 10.6 µM. The values for the cpm in the assay on Nucleic Acid [3], in the assay on Nucleic Acid [5] and in the assay on Nucleic Acid [6] were 101, 105 and 103, respectively. Moreover, in assay [4], the Ratio was 22.
`COc1cc([C@@H]2c3cc4c(cc3[C@@H](Nc3ccc([N+](=O)[O-])cc3)[C@H]3COC(=O)[C@H]23)OCO4)cc(OC)c1O`: the values for the IC50 in the assay on KB [1] and in the assay with KB [2] were 0.032 µM and 0.55 µM, respectively. Also, the Ratio in assay [4] is 17 KB 7d-1. The cpm in the assay on Nucleic Acid [6] turned out to be 2930.
Consider `COc1cc([C@@H]2c3cc4nc5ccccc5nc4cc3[C@@H](Nc3ccc([N+](=O)[O-])cc3)[C@H]3COC(=O)[C@H]23)cc(OC)c1O`, for which the IC50 with KB [1] was determined as 0.11 µM; in the assay with KB [2], 0.56 µM. Also, the cpm came out at 446 in the assay on Nucleic Acid [3], 320 in the assay with Nucleic Acid [5] and 309 with Nucleic Acid [6]. Also, the Ratio in assay [4] came to 5.
For `COc1cc([C@@H]2c3cc4nc5ccccc5nc4cc3[C@H](O)[C@H]3COC(=O)[C@H]23)cc(OC)c1OC`, the values for the IC50 in the assay on KB [1] and in the assay with KB [2] were 23.4 µM and 6.21 µM, respectively.
